From ChEMBL document CHEMBL4270631, “Design, synthesis and in vitro anti-Zika virus evaluation of novel Sinefungin derivatives” (Eur J Med Chem, 2018)

How the values were obtained:
[1] = target: mRNA cap guanine-N(7) methyltransferase (Homo sapiens, UniProt O43148); assay: Inhibition of recombinant human N-terminal His-tagged RNMT (1 to 476 residues) expressed in Escherichia coli BL21 using 5'-GpppAGAACCUG-biotin-TEG-3 as substrate after 10 mins by [3H]methyl incorporation assay
[2] = Inhibition of recombinant N-terminal GST-tagged Dengue virus 3 NS5 N7-MTase F133A mutant expressed in Escherichia coli BL21 by scintillation proximity assay; design: species or system dengue virus type 3
[3] = Inhibition of recombinant N-terminal GST-tagged Dengue virus 3 2'-O-MTase F133A mutant expressed in Escherichia coli BL21 by scintillation proximity assay; design: species or system dengue virus type 3
[4] = Inhibition of recombinant N-terminal GST-tagged Dengue virus 3 2'-O-MTase activity expressed in Escherichia coli BL21 by scintillation proximity assay; design: species or system dengue virus type 3
[5] = target: DNA (cytosine-5)-methyltransferase 1 (Homo sapiens, UniProt P26358); assay: Inhibition of human DNMT1A using double-stranded hemi-DNA oligonucleotide as substrate measured after 40 mins by [3H]methyl incorporation assay
DNA (cytosine-5)-methyltransferase 1, sequence (P26358 whole entry): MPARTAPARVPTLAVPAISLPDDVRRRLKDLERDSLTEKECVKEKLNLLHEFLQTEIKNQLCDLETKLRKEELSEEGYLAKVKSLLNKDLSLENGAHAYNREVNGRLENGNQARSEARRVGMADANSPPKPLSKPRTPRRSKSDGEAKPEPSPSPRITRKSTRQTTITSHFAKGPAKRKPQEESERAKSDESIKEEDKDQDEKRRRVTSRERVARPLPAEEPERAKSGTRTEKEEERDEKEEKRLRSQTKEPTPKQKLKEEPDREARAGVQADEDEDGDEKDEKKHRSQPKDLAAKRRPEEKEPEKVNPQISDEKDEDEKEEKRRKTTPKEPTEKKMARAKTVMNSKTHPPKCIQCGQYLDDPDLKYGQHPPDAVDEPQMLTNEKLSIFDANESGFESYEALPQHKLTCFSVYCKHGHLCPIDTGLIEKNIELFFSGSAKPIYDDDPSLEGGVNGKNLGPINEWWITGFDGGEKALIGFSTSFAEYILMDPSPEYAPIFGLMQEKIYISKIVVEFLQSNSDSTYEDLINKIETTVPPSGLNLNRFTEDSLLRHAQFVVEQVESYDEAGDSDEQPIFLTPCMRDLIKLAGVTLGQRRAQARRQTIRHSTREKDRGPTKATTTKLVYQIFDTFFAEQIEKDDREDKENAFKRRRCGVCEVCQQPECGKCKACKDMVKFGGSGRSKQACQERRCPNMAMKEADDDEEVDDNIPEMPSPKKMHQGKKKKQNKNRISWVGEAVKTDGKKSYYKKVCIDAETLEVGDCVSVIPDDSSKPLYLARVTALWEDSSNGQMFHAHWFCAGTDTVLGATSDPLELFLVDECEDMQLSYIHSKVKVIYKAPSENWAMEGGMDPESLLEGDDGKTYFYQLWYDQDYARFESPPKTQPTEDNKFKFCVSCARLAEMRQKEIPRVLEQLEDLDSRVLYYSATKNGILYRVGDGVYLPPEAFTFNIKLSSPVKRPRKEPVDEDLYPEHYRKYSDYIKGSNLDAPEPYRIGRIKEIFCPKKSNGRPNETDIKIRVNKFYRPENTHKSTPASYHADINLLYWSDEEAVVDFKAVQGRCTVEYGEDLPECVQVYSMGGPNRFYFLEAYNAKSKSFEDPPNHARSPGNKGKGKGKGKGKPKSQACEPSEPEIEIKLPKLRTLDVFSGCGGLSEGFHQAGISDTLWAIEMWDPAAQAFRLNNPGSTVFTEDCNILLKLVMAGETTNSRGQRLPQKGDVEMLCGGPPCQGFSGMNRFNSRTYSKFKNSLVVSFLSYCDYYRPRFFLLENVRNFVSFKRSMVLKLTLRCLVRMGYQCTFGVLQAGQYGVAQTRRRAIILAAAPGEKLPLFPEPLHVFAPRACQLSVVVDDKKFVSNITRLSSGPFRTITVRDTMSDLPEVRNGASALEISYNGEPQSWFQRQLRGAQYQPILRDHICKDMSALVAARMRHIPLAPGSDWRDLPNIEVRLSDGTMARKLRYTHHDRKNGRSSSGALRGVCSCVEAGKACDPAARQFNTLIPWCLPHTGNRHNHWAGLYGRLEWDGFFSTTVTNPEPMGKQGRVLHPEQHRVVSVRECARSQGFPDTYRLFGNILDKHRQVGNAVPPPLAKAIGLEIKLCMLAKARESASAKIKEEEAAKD

[6] = Inhibition of recombinant N-terminal GST-tagged Dengue virus 3 NS5 N7-MTase activity expressed in Escherichia coli BL21 by scintillation proximity assay; design: species or system dengue virus type 3
Zika virus [7] = assay: Antiviral activity against Zika virus SMGC infected in BHK cells assessed as inhibition of virus induced cytopathic effect after 8 days by CellTiter-Glo luminescent cell viability assay; format: functional, organism-based; details: 192 h
Summary of the method: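 BHK cells seeded at 5,000/well in DMEM with 10% FBS and P/S, 24 h at 37°C, 5% CO₂, then switched to maintenance medium (DMEM, 2% FBS, P/S). Vero-grown ZIKV diluted to 100TCID₅₀ added with compounds in 3-fold dilutions from 50 μM; incubated 8 days until 100% CPE; viability read by CellTiter-Glo luminescence; IC50 calculated from curves.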

[8] = Selectivity index, ratio of CC50 for BHK cells to IC50 for Zika virus SMGC infected in BHK cells; format: toxicity, cell-based; details: hamster, BHK cells infected with Zika virus SMGC, read-out: Ratio CC50/IC50
Summary of the method: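 Ratio of CC50 from 8-day CellTiter-Glo viability of uninfected BHK cells (compound 200–0.09 μM) to IC50 from 8-day protection of BHK cells against 100TCID₅₀ ZIKV-induced CPE (compound from 50 μM, 3-fold dilutions), both in DMEM with 2% FBS.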

[9] = Cytotoxicity against BHK cells after 8 days by CellTiter-Glo assay; format: cell-based, Mesocricetus auratus; details: hamster
Summary of the method: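 BHK cells seeded at 5,000/well, allowed 24 h recovery, then given maintenance medium (DMEM, 2% FBS, P/S) containing compound in 3-fold dilutions from 200 μM to 0.09 μM, or drug-free. Viability read by CellTiter-Glo luminescence after 8 days' exposure; CC50 calculated from curves.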

Zika virus [10] = assay: Potency index, ratio of EPZ004777 IC50 to test compound IC50 for Zika virus SMGC infected in BHK cells; format: functional

mRNA cap guanine-N(7) methyltransferase, sequence (O43148 whole entry, the tested form may be a part): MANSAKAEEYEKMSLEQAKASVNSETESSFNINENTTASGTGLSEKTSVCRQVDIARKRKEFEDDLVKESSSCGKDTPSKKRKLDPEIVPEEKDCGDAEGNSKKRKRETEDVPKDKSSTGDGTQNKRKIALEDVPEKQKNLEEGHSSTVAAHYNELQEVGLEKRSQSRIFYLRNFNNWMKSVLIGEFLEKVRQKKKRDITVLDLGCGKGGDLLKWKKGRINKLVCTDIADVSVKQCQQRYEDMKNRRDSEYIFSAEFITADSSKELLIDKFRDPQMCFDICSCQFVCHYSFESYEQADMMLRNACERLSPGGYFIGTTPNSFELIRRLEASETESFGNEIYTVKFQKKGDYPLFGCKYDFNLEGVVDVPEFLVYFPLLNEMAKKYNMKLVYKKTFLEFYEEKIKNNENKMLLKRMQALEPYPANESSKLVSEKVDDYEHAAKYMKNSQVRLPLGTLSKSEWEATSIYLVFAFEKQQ

| SMILES | IC50 (Zika virus [7]) [µM] | selectivity ratio [8] | CC50 at 192 h [9] [µM] | other results |
| --- | --- | --- | --- | --- |
| N[C@@H](CCSC[C@H]1O[C@@H](n2cnc3c(NCc4cccc(Cl)c4)ncnc32)[C@H](O)[C@@H]1O)C(=O)O |  |  |  | Ki [1]: > 50 µM; Ki [2]: 0.044 to 5.68 µM; Ki [3]: 0.044 to 5.68 µM; Ki [4]: 0.002 to 0.24 µM; Ki [5]: > 50 µM; Ki [6]: 0.002 to 0.24 µM |
| CC(C)N(CCCNC(=O)Nc1ccc(C(C)(C)C)cc1)C[C@H]1O[C@@H](n2ccc3c(N)ncnc32)[C@H](O)[C@@H]1O | 35.2 | > 5.68 | > 200 |  |
| CC(C)N(CCCNC(=O)Nc1ccc(C(F)(F)F)cc1)C[C@H]1O[C@@H](n2cnc3c(NCc4cccc(F)c4)ncnc32)[C@H](O)[C@@H]1O | 6.46 | 3.14 | 20.3 | Ratio IC50 (Zika virus [10]): 5 - 7.7 |
| CC(C)N(CCCNC(=O)NC(C)(C)C)C[C@H]1O[C@@H](n2cnc3c(NCc4cccc(F)c4)ncnc32)[C@H](O)[C@@H]1O | > 50 |  |  |  |
| CC(C)N(CCCNC(=O)Nc1ccc(C(C)(C)C)cc1)C[C@H]1O[C@@H](n2cnc3c(NCc4cccc(Cl)c4)ncnc32)[C@H](O)[C@@H]1O |  |  | 6.73 |  |
| CC(C)N(CCCO)C[C@H]1O[C@@H](n2cnc3c(NCc4cccc(F)c4)ncnc32)[C@H](O)[C@@H]1O | > 50 |  |  |  |
| COc1ccc(NC(=O)NCCCN(C[C@H]2O[C@@H](n3cnc4c(NCc5cccc(F)c5)ncnc43)[C@H](O)[C@@H]2O)C(C)C)cc1 | > 50 |  |  |  |
| CC(C)N(CCCNC(=O)Nc1ccc(F)cc1)C[C@H]1O[C@@H](n2cnc3c(NCc4cccc(Cl)c4)ncnc32)[C@H](O)[C@@H]1O | 15.3 | 1.31 | 20 |  |
| COC(=O)CCN(C[C@H]1O[C@@H](n2cnc3c(NCc4cccc(F)c4)ncnc32)[C@H](O)[C@@H]1O)C(C)C | > 50 |  |  |  |
| CC(C)N(CCCN)C[C@H]1O[C@@H](n2cnc3c(NCc4cccc(F)c4)ncnc32)[C@H](O)[C@@H]1O | > 50 |  |  |  |
| CC(C)N(CCCNC(=O)NC(C)(C)C)C[C@H]1O[C@@H](n2cnc3c(NCc4cccc(Cl)c4)ncnc32)[C@H](O)[C@@H]1O | 20.6 | 2.84 | 58.5 |  |
| CC(C)N(CCCNC(=O)Nc1ccc(F)cc1)C[C@H]1O[C@@H](n2cnc3c(NCc4cccc(F)c4)ncnc32)[C@H](O)[C@@H]1O | > 50 |  |  |  |
| CC(C)NC[C@H]1O[C@@H](n2cnc3c(NCc4cccc(Cl)c4)ncnc32)[C@H](O)[C@@H]1O | 6.33 | 4.64 | 29.4 |  |
| CC(C)N(CCCNC(=O)Nc1cccc(C(F)(F)F)c1)C[C@H]1O[C@@H](n2cnc3c(NCc4cccc(F)c4)ncnc32)[C@H](O)[C@@H]1O | 6.99 | 1.84 | 12.9 | Ratio IC50 (Zika virus [10]): 5 - 7.7 |
| CC(C)N(CCCNC(=O)NC1CCCCC1)C[C@H]1O[C@@H](n2cnc3c(NCc4cccc(F)c4)ncnc32)[C@H](O)[C@@H]1O | > 50 |  |  |  |
| CC(C)N(CCCNC(=O)Nc1ccc(C(C)(C)C)cc1)C[C@H]1O[C@@H](n2cnc3c(NCc4cccc(F)c4)ncnc32)[C@H](O)[C@@H]1O | 6.65 | 2.81 | 18.7 | Ratio IC50 (Zika virus [10]): 5 - 7.7 |
| CC(C)N(CCCNC(=O)Nc1cccc(C(F)(F)F)c1)C[C@H]1O[C@@H](n2cnc3c(NCc4cccc(Cl)c4)ncnc32)[C@H](O)[C@@H]1O | 4.56 | 1.29 | 5.88 | Ratio IC50 (Zika virus [10]): 5 - 7.7 |
| COc1ccc(NC(=O)NCCCN(C[C@H]2O[C@@H](n3cnc4c(NCc5cccc(Cl)c5)ncnc43)[C@H](O)[C@@H]2O)C(C)C)cc1 | > 50 |  |  |  |
| COC(=O)CCN(C[C@H]1O[C@@H](n2cnc3c(NCc4cccc(Cl)c4)ncnc32)[C@H](O)[C@@H]1O)C(C)C | > 50 |  |  |  |
| CC(C)N(CCCNC(=O)NC1CCCCC1)C[C@H]1O[C@@H](n2cnc3c(NCc4cccc(Cl)c4)ncnc32)[C@H](O)[C@@H]1O | 12.2 | 4.7 | 57.6 |  |
| CC(C)N(CCCO)C[C@H]1O[C@@H](n2cnc3c(NCc4cccc(Cl)c4)ncnc32)[C@H](O)[C@@H]1O | 27.5 | 2.57 | 70.6 |  |
| Cc1ccc(NC(=O)NCCCN(C[C@H]2O[C@@H](n3cnc4c(NCc5cccc(F)c5)ncnc43)[C@H](O)[C@@H]2O)C(C)C)cc1 | > 50 |  |  |  |
| CC(C)NC[C@H]1O[C@@H](n2cnc3c(NCc4cccc(F)c4)ncnc32)[C@H](O)[C@@H]1O | 30 | > 6.67 | > 200 |  |
| CC(C)N(CCCN)C[C@H]1O[C@@H](n2cnc3c(NCc4cccc(Cl)c4)ncnc32)[C@H](O)[C@@H]1O | > 50 |  |  |  |
| CC(C)N(CCCNC(=O)Nc1ccc(C(F)(F)F)cc1)C[C@H]1O[C@@H](n2cnc3c(NCc4cccc(Cl)c4)ncnc32)[C@H](O)[C@@H]1O |  |  | 6.35 |  |
| Cc1ccc(NC(=O)NCCCN(C[C@H]2O[C@@H](n3cnc4c(NCc5cccc(Cl)c5)ncnc43)[C@H](O)[C@@H]2O)C(C)C)cc1 | 5.8 | 3.29 | 19.1 | Ratio IC50 (Zika virus [10]): 5 - 7.7 |
| Nc1ncnc2c1ncn2[C@@H]1O[C@H](C[C@@H](N)CC[C@H](N)C(=O)O)[C@@H](O)[C@H]1O [SINEFUNGIN] | > 50 |  |  |  |
